According to ChEMBL document CHEMBL1135934, “Structure-activity relationships of methoctramine-related polyamines as muscular nicotinic receptor noncompetitive antagonists. 2. Role of polymethylene chain lengths separating amine functions and of substituents on the terminal nitrogen atoms” (J Med Chem, 2002):

How the values were obtained:
[1] = target: Muscarinic acetylcholine receptor M3 (Cavia porcellus) (UniProt Q8VH26); assay: Antagonist affinity at muscarinic acetylcholine receptor (mAChR) of guinea pig longitudinal ileum (M3); format: functional, tissue-based
Chain of Muscarinic acetylcholine receptor M3 (Cavia porcellus) (Q8VH26 1-587): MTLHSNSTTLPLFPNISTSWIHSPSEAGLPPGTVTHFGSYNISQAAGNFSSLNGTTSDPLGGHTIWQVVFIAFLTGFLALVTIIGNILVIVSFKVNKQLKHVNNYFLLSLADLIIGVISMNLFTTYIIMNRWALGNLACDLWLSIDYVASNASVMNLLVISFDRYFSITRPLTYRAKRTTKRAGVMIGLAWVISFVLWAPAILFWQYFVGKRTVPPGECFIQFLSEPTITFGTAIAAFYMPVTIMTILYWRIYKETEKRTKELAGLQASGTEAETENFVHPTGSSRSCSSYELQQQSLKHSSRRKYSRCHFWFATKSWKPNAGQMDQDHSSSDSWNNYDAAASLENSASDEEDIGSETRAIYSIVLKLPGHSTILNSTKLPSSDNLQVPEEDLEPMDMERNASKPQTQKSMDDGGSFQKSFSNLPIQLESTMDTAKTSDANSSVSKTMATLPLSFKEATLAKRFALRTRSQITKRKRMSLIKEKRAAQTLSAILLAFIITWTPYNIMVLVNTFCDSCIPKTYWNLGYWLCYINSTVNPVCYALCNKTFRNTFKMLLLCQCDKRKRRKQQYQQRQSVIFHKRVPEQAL
Outline: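 Guinea pig ileum (either sex, 200-400 g) in a 15 mL organ bath of physiological salt solution, gassed 5% CO2/95% O2, pH 7.4. Arecaidine propargyl ester curves (0.01-0.5 µM) were run at 30 min intervals, with the first discarded and the second taken as control. A repeat curve followed 60 min antagonist. pK came from graphical EC50 dose ratios by the Furchgott equation.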

[2] = Antagonism of carbachol action on nAChR of isolated frog rectus abdominus.; format: functional, tissue-based, Rectus abdominis muscle
[3] = target: Acetylcholine receptor (Torpedo californica) (UniProt P02710+P02712+P02718+P02714); settings: Tetronarce californica; Electric organ
[4] = tested on: Muscarinic acetylcholine receptor M2 (Cavia porcellus); assay: Antagonist affinity at muscarinic acetylcholine receptor (mAChR) of guinea pig left atrium (M2); settings: Cardiac atrium

For COc1ccc2cc(C(=O)NCCCNCCCCCCNCCCCCCCCNCCCCCCNCc3ccccc3OC)c(=O)oc2c1, the pKB [1] was 6.19, the “Log IC50” value [2] was -6.21 and the pKapp [3] was 6.41.

With COc1ccccc1CNCCCCCCNCCCCCCCCNCCCCCCNCc1ccccc1OC [METHOCTRAMINE] the pKB [1] was 6.14, the “Log IC50” value [2] was -5.93 and the pKapp [3] was 6.21.

For CCCC(=O)N[C@H](Cc1ccc(O)cc1)C(=O)NCCCNCCCCCCNCCCCCCNCCCCCCNCc1ccccc1OC, the pKB [1] was 5.08, the “Log IC50” value [2] was -5.48 and the pKapp [3] was 6.12. The pKB [4] was 5.87.

With COc1ccccc1CNCCCNCCCCCCNCCCCCCCCNCCCCCCNCCCNCc1ccccc1OC the pKB [1] was under 6, the “Log IC50” value [2] was -6.44 and the pKapp [3] was 6.66. It also gave a pKB [4] of under 6.

With [N-]=[N+]=Nc1ccc(C(=O)NCCCNCCCCCCNCCCCCCCCNCCCCCCNCCCNC(=O)c2ccc(N=[N+]=[N-])cc2O)c(O)c1 the “Log IC50” value [2] was -5.8 and the pKapp [3] was 5.86.

With CCCC(=O)N[C@H](Cc1ccc(O)cc1)C(=O)NCCCNCCCCCCNCCCCCCNCCCCCCN the pKB [1] was 5.16, the “Log IC50” value [2] was -5.62 and the pKapp [3] was 4.63. The pKB [4] was under 5.

For COc1ccccc1CNCCCCCCOCCCCCCCCOCCCCCCNCc1ccccc1OC, the pKB [1] was under 5, the “Log IC50” value [2] was -5.14 and the pKB [4] was under 5.

For COc1ccccc1CN(C)CCCCCCN(C)CCCCCCCCN(C)CCCCCCN(C)Cc1ccccc1OC, the pKB [1] was under 5, the “Log IC50” value [2] was -5.88 and the pKB [4] was 6.79.

With CCCC(=O)N[C@H](Cc1ccc(O)cc1)C(=O)NCCCNCCCCCCNCCCCCCCCCCCCNCCCCCCNCc1ccccc1OC the “Log IC50” value [2] was -6.27 and the pKapp [3] was 5.89.

With COc1ccccc1CNCCCCCCNCCCCCCCCCCCCNCCCCCCNCc1ccccc1OC the pKB [1] was 5.98, the “Log IC50” value [2] was -7.02 and the pKapp [3] was 5.66. It also gave a pKB [4] of 7.35.

With c1ccc(C(CNCCCCCCNCCCCCCCCNCCCCCCNCC(c2ccccc2)c2ccccc2)c2ccccc2)cc1 the pKB [1] was 5.4, the “Log IC50” value [2] was -6.31 and the pKB [4] was 5.98.

In the case of COc1ccccc1CCNCCCCCCNCCCCCCCCNCCCCCCNCCc1ccccc1OC, the pKB [1] is reported as 5.32, the “Log IC50” value [2] is reported as -5.36 and the pKB [4] is reported as 6.64.

With COc1ccccc1CNCCCNCCCCCCNCCCCCCNCCCCCCNCCCNCc1ccccc1OC the pKB [1] was under 5, the “Log IC50” value [2] was -6.42 and the pKapp [3] was 6.4. It also gave a pKB [4] of 6.15.

For COc1ccccc1CNCCCCCCNCc1ccc(-c2ccc(-c3ccc(CNCCCCCCNCc4ccccc4OC)cc3)cc2)cc1, the pKB [1] was under 5, the “Log IC50” value [2] was -6.3 and the pKapp [3] was 6.35. For the same compound, the pKB [4] was under 5.

In the case of COc1ccccc1CNCc1ccc(CNCCCCCCCCCCCCNCc2ccc(CNCc3ccccc3OC)cc2)cc1, the pKB [1] is reported as under 5, the “Log IC50” value [2] is reported as -6.43 and the pKapp [3] is reported as 6.19. The pKB [4] was under 5.

For [N-]=[N+]=Nc1ccc(C(=O)NCCCNCCCCCCNCCCCCCCCCCCCNCCCCCCNCCCNC(=O)c2ccc(N=[N+]=[N-])cc2O)c(O)c1, the “Log IC50” value [2] was -6.17 and the pKapp [3] was 5.72.

For CCCC(=O)N[C@H](Cc1ccc(O)cc1)C(=O)NCCCNCCCCCCNCCCCCCCCCCCCNCCCCCCN, the “Log IC50” value [2] was -6.3 and the pKapp [3] was 5.28.

With COc1ccccc1CNCCCNCCCCCCNCCCCCCCCCCCCNCCCCCCNCCCNCc1ccccc1OC the pKB [1] was under 5, the “Log IC50” value [2] was -6.66 and the pKapp [3] was 7.04. It also gave a pKB [4] of 6.5.

In the case of CCCC(=O)NC(Cc1ccc(O)cc1)C(=O)NCCCNCCCCNCCCN (stereo unspecified), the pKB [1] is reported as under 5, the “Log IC50” value [2] is reported as -4.62 and the pKapp [3] is reported as 3.94.

In the case of COc1ccc2cc(C(=O)NCCCNCCCCCCNCCCCCCCCNCCCCCCNCc3cc(I)ccc3OC)c(=O)oc2c1, the pKB [1] is reported as 5.68, the “Log IC50” value [2] is reported as -7.11 and the pKapp [3] is reported as 6.8.

With [N-]=[N+]=Nc1ccc(C(=O)NCCCNCCCCCCNCCCCCCCCNCCCCCCN)c(O)c1 the pKB [1] was 7.35, the “Log IC50” value [2] was -6.39 and the pKapp [3] was 5.46. It also gave a pKB [4] of 7.01.

In the case of COc1ccccc1CNCCCCCCNCCCCCCNCCCCCCNCCCCCCNCc1ccccc1OC, the pKB [1] is reported as 5.3, the “Log IC50” value [2] is reported as -6.68 and the pKB [4] is reported as 6.98.
